Laboratory results published in ChEMBL document CHEMBL5550111, “Design, synthesis and biological evaluation of aryloxy thiophosphoramidate triesters of anticancer nucleoside analogues” (Bioorg Med Chem, 2024).

What was measured:
[1] = test system: KG-1; test: Cytotoxicity against human KG-1 cells assessed as inhibition of cell viability incubated for 72 hrs by MTS assay; format: functional, cell-based; conditions: KG-1, 72 h
Outline: (§1)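 Cells seeded at 0.5 to 100 × 10^3 per well the day before treatment, then exposed for 72 h to 9 serial concentrations (3.16-fold dilutions, top 198 μM), in duplicate. MTS added for a final 4 h at 37 °C and absorbance read. IC50 is the concentration giving 50% loss of viability. MI% is the maximum inhibition over the tested range.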

[2] = test system: HT-29; test: Cytotoxicity against human HT-29 cells assessed as maximum inhibition of cell viability upto 198 uM incubated for 72 hrs by MTS assay relative to control; format: functional; conditions: up to 198 µM
Outline: (§2)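 Cells seeded at 0.5 to 100 × 10^3 per well the day before drug addition, then exposed to compound for 72 h. MTS added afterwards, with a further 4 h at 37 °C, and absorbance read. Tested in duplicate at 9 serial 3.16-fold dilutions, top concentration 198 μM. MI% is the maximum inhibition of viability across the tested range.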

[3] = test system: COLO 205; test: Cytotoxicity against human COLO 205 cells assessed as inhibition of cell viability incubated for 72 hrs by MTS assay; format: functional, cell-based; conditions: COLO 205, 72 h; outline: as §1
[4] = test system: MIA PaCa-2; test: Cytotoxicity against human MIA PaCa-2 cells assessed as inhibition of cell viability incubated for 72 hrs by MTS assay; format: functional, cell-based; conditions: MIA PaCa-2, 72 h; outline: as §1
[5] = Cytotoxicity against human ACHN-luc2 cells assessed as maximum inhibition of cell viability upto 198 uM incubated for 72 hrs by MTS assay relative to control; format: functional; conditions: up to 198 µM; outline: as §2
[6] = test system: 5637; test: Cytotoxicity against human 5637 cells assessed as inhibition of cell viability incubated for 72 hrs by MTS assay; format: functional, cell-based; conditions: Homo sapiens, 5637, 72 h; outline: as §1
[7] = test system: COLO 205; test: Cytotoxicity against human COLO 205 cells assessed as maximum inhibition of cell viability upto 198 uM incubated for 72 hrs by MTS assay relative to control; format: functional; conditions: up to 198 µM; outline: as §2
[8] = test system: RL; test: Cytotoxicity against human RL cells assessed as inhibition of cell viability incubated for 72 hrs by MTS assay; format: functional, cell-based; outline: as §1
[9] = test system: RL; test: Cytotoxicity against human RL cells assessed as maximum inhibition of cell viability upto 198 uM incubated for 72 hrs by MTS assay relative to control; format: functional; conditions: up to 198 µM; outline: as §2
[10] = test system: MOLT-4; test: Cytotoxicity against human MOLT-4 cells assessed as maximum inhibition of cell viability upto 198 uM incubated for 72 hrs by MTS assay relative to control; format: functional; conditions: up to 198 µM; outline: as §2
[11] = Cytotoxicity against human T24/83 cells assessed as maximum inhibition of cell viability upto 198 uM incubated for 72 hrs by MTS assay relative to control; format: functional; conditions: up to 198 µM; outline: as §2
[12] = test system: MOLT-4; test: Cytotoxicity against human MOLT-4 cells assessed as inhibition of cell viability incubated for 72 hrs by MTS assay; format: functional, cell-based; conditions: MOLT-4, 72 h; outline: as §1
[13] = test system: MDA-MB-231; test: Cytotoxicity against human MDA-MB-231 cells assessed as maximum inhibition of cell viability upto 198 uM incubated for 72 hrs by MTS assay relative to control; format: functional; conditions: up to 198 µM; outline: as §2
[14] = test system: HL-60; test: Cytotoxicity against human HL-60 cells assessed as inhibition of cell viability incubated for 72 hrs by MTS assay; format: functional, cell-based; conditions: HL-60, 72 h; outline: as §1
[15] = test system: HL-60; test: Cytotoxicity against human HL-60 cells assessed as maximum inhibition of cell viability upto 198 uM incubated for 72 hrs by MTS assay relative to control; format: functional; conditions: up to 198 µM; outline: as §2
[16] = test system: K562; test: Cytotoxicity against human K562 cells assessed as maximum inhibition of cell viability upto 198 uM incubated for 72 hrs by MTS assay relative to control; format: functional; conditions: up to 198 µM; outline: as §2
[17] = test system: HT-29; test: Cytotoxicity against human HT-29 cells assessed as inhibition of cell viability incubated for 72 hrs by MTS assay; format: functional, cell-based; conditions: HT-29, 72 h; outline: as §1
[18] = test system: MCF7; test: Cytotoxicity against human MCF7 cells assessed as inhibition of cell viability incubated for 72 hrs by MTS assay; format: functional, cell-based; conditions: MCF7, 72 h
[19] = test system: CAKI-2; test: Cytotoxicity against human CAKI-2 cells assessed as inhibition of cell viability incubated for 72 hrs by MTS assay; format: functional, cell-based; conditions: CAKI-2, 72 h; outline: as §1
[20] = test system: K562; test: Cytotoxicity against human K562 cells assessed as inhibition of cell viability incubated for 72 hrs by MTS assay; format: functional, cell-based; conditions: K562, 72 h; outline: as §1
[21] = test system: MCF7; test: Cytotoxicity against human MCF7 cells assessed as maximum inhibition of cell viability upto 198 uM incubated for 72 hrs by MTS assay relative to control; format: functional; conditions: up to 198 µM; outline: as §2
[22] = test system: KG-1; test: Cytotoxicity against human KG-1 cells assessed as maximum inhibition of cell viability upto 198 uM incubated for 72 hrs by MTS assay relative to control; format: functional; conditions: up to 198 µM; outline: as §2
[23] = test system: MDA-MB-231; test: Cytotoxicity against human MDA-MB-231 cells assessed as inhibition of cell viability incubated for 72 hrs by MTS assay; format: functional, cell-based; conditions: MDA-MB-231, 72 h; outline: as §1
[24] = test system: A498; test: Cytotoxicity against human A498 cells assessed as inhibition of cell viability incubated for 72 hrs by MTS assay; format: functional, cell-based; conditions: A498, 72 h; outline: as §1
[25] = test system: PC-3; test: Cytotoxicity against human PC-3 cells assessed as inhibition of cell viability incubated for 72 hrs by MTS assay; format: functional, cell-based; conditions: PC-3, 72 h; outline: as §1
[26] = Cytotoxicity against human ACHN-luc2 cells assessed as inhibition of cell viability incubated for 72 hrs by MTS assay; format: functional, cell-based; conditions: ACHN-luc2, 72 h; outline: as §1
[27] = Cytotoxicity against human T24/83 cells assessed as inhibition of cell viability incubated for 72 hrs by MTS assay; format: functional, cell-based; conditions: T24/83, 72 h; outline: as §1
[28] = test system: 5637; test: Cytotoxicity against human 5637 cells assessed as maximum inhibition of cell viability upto 198 uM incubated for 72 hrs by MTS assay relative to control; format: functional; conditions: up to 198 µM; outline: as §2
[29] = test system: HepG2; test: Cytotoxicity against human HepG2 cells assessed as inhibition of cell viability incubated for 72 hrs by MTS assay; format: functional, cell-based; conditions: HepG2, 72 h; outline: as §1
[30] = test system: A498; test: Cytotoxicity against human A498 cells assessed as maximum inhibition of cell viability upto 198 uM incubated for 72 hrs by MTS assay relative to control; format: functional; conditions: up to 198 µM; outline: as §2
[31] = test system: MIA PaCa-2; test: Cytotoxicity against human MIA PaCa-2 cells assessed as maximum inhibition of cell viability upto 198 uM incubated for 72 hrs by MTS assay relative to control; format: functional; conditions: up to 198 µM; outline: as §2
[32] = test system: PC-3; test: Cytotoxicity against human PC-3 cells assessed as maximum inhibition of cell viability upto 198 uM incubated for 72 hrs by MTS assay relative to control; format: functional; conditions: up to 198 µM; outline: as §2
[33] = test system: HepG2; test: Cytotoxicity against human HepG2 cells assessed as maximum inhibition of cell viability upto 198 uM incubated for 72 hrs by MTS assay relative to control; format: functional; conditions: up to 198 µM; outline: as §2
[34] = test system: CAKI-2; test: Cytotoxicity against human CAKI-2 cells assessed as maximum inhibition of cell viability upto 198 uM incubated for 72 hrs by MTS assay relative to control; format: functional; conditions: up to 198 µM; outline: as §2
[35] = test system: BXPC-3; test: Cytotoxicity against human BXPC-3 cells assessed as maximum inhibition of cell viability upto 198 uM incubated for 72 hrs by MTS assay relative to control; format: functional; conditions: up to 198 µM; outline: as §2
[36] = test system: RT112/84; test: Cytotoxicity against human RT112/84 cells assessed as inhibition of cell viability incubated for 72 hrs by MTS assay; format: functional, cell-based; conditions: RT112/84, 72 h; outline: as §1
[37] = test system: OVCAR-3; test: Cytotoxicity against human OVCAR-3 cells assessed as inhibition of cell viability incubated for 72 hrs by MTS assay; format: functional, cell-based; conditions: OVCAR-3, 72 h; outline: as §1
[38] = test system: OVCAR-3; test: Cytotoxicity against human OVCAR-3 cells assessed as maximum inhibition of cell viability upto 198 uM incubated for 72 hrs by MTS assay relative to control; format: functional; conditions: up to 198 µM; outline: as §2
[39] = test system: SK-MES-1; test: Cytotoxicity against human SK-MES-1 cells assessed as inhibition of cell viability incubated for 72 hrs by MTS assay; format: functional, cell-based; conditions: SK-MES-1, 72 h; outline: as §1
[40] = test system: BXPC-3; test: Cytotoxicity against human BXPC-3 cells assessed as inhibition of cell viability incubated for 72 hrs by MTS assay; format: functional, cell-based; conditions: BXPC-3, 72 h; outline: as §1
[41] = test system: PANC-1; test: Cytotoxicity against human PANC-1 cells assessed as inhibition of cell viability incubated for 72 hrs by MTS assay; format: functional, cell-based; conditions: PANC-1, 72 h; outline: as §1
[42] = test system: RT112/84; test: Cytotoxicity against human RT112/84 cells assessed as maximum inhibition of cell viability upto 198 uM incubated for 72 hrs by MTS assay relative to control; format: functional; conditions: up to 198 µM; outline: as §2
[43] = test system: A2780; test: Cytotoxicity against human A2780 cells assessed as maximum inhibition of cell viability upto 198 uM incubated for 72 hrs by MTS assay relative to control; format: functional; conditions: up to 198 µM; outline: as §2
[44] = test system: SK-MES-1; test: Cytotoxicity against human SK-MES-1 cells assessed as maximum inhibition of cell viability upto 198 uM incubated for 72 hrs by MTS assay relative to control; format: functional; conditions: up to 198 µM; outline: as §2
[45] = test system: A2780; test: Cytotoxicity against human A2780 cells assessed as inhibition of cell viability incubated for 72 hrs by MTS assay; format: functional, cell-based; conditions: A2780, 72 h; outline: as §1
[46] = test system: PANC-1; test: Cytotoxicity against human PANC-1 cells assessed as maximum inhibition of cell viability upto 198 uM incubated for 72 hrs by MTS assay relative to control; format: functional; conditions: up to 198 µM; outline: as §2

## C[C@H](NP(=S)(OC[C@@H]1C[C@@H](O)[C@H](n2cnc3c(N)ncnc32)O1)Oc1ccccc1)C(=O)OCc1ccccc1 (some centres undefined)
[1]
  IC50: 60 µM
[2]
  Imax: 100%
[3]
  IC50: 41.8 µM
[4]
  IC50: 12.6 µM
[5]
  Imax: 97%
[6]
  IC50: 82.6 µM
[7]
  Imax: 99%
[8]
  IC50: 95.6 µM
[9]
  Imax: 113%
[10]
  Imax: 99%
[11]
  Imax: 100%
[12]
  IC50: 9.19 µM
[13]
  Imax: 96%
[14]
  IC50: 73.7 µM
[15]
  Imax: 99%
[16]
  Imax: 96%
[17]
  IC50: 57.9 µM
[18]
  IC50: 40.4 µM
[19]
  IC50: 76 µM
[20]
  IC50: 64.5 µM
[21]
  Imax: 100%
[22]
  Imax: 98%
[23]
  IC50: 50.6 µM
[24]
  IC50: 44.5 µM
[25]
  IC50: 62.8 µM
[26]
  IC50: 33.9 µM
[27]
  IC50: 42.6 µM
[28]
  Imax: 100%
[29]
  IC50: 25.3 µM
[30]
  Imax: 95%
[31]
  Imax: 100%
[32]
  Imax: 97%
[33]
  Imax: 100%
[34]
  Imax: 78%

## C[C@H](NP(=O)(OC[C@H]1O[C@@H](n2ccc(N)nc2=O)C(F)(F)[C@@H]1O)Oc1ccccc1)C(=O)OCc1ccccc1 (some centres undefined) [FOSGEMCITABINE PALABENAMIDE]
[35]
  Imax: 64%
[2]
  Imax: 64%
[3]
  IC50: 1.82 µM
[36]
  IC50: 0.11 µM
[4]
  IC50: 0.12 µM
[37]
  IC50: 119 µM
[7]
  Imax: 72%
[38]
  Imax: 16%
[13]
  Imax: 71%
[17]
  IC50: 0.48 µM
[39]
  IC50: 0.11 µM
[40]
  IC50: 0.33 µM
[41]
  IC50: 3.96 µM
[42]
  Imax: 79%
[23]
  IC50: 1 µM
[25]
  IC50: 1.09 µM
[43]
  Imax: 76%
[27]
  IC50: 0.05 µM
[44]
  Imax: 79%
[29]
  IC50: 1.16 µM
[45]
  IC50: 0.27 µM
[46]
  Imax: 45%
[31]
  Imax: 69%
[32]
  Imax: 65%
[33]
  Imax: 57%
